Source: ChEMBL document CHEMBL3826882, “Discovery of 1-((2R,4aR,6R,7R,7aR)-2-Isopropoxy-2-oxidodihydro-4H,6H-spiro[furo[3,2-d][1,3,2]dioxaphosphinine-7,2'-oxetan]-6-yl)pyrimidine-2,4(1H,3H)-dione (JNJ-54257099), a 3'-5'-Cyclic Phosphate Ester Prodrug of 2'-Deoxy-2'-Spirooxetane Uridine Triphosphate Useful for HCV Inhibition” (J Med Chem, 2016)

Key:
[1] = test system: Hepatocyte; assay: Prodrug conversion in rat primary hepatocytes assessed as 2'-deoxy-2'-spirooxetane uridine triphosphate level per million cells at 2 uM after 4 hrs using radiolabelled compound by LC-MS/MS analysis; format: ADME, cell-based
Method in brief: (§1)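 Study A: fresh primary hepatocyte cultures from mouse, rat, dog and human incubated with tritiated prodrug at 2 or 62.5 µM for 4 or 24 h. Triphosphate in cell lysates reported as pmol/million hepatocytes. Duplicate or single measurements.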

[2] = test system: Hepatocyte; assay: Prodrug conversion in rat primary hepatocytes assessed as 2'-deoxy-2'-spirooxetane uridine triphosphate level per million cells at 2 uM after 24 hrs using radiolabelled compound by LC-MS/MS analysis; format: ADME, cell-based; method in brief: as §1
[3] = test system: Hepatocyte; assay: Prodrug conversion in rat primary hepatocytes assessed as 2'-deoxy-2'-spirooxetane uridine triphosphate level per million cells at 62.5 uM after 24 hrs using radiolabelled compound by LC-MS/MS analysis; format: ADME, cell-based; method in brief: as §1
[4] = Prodrug conversion in dog primary hepatocytes assessed as 2'-deoxy-2'-spirooxetane uridine triphosphate level per million cells at 2 uM after 24 hrs using radiolabelled compound by LC-MS/MS analysis; format: ADME, cell-based, Canis lupus familiaris, Hepatocyte; method in brief: as §1
[5] = test system: Hepatitis C virus; assay: Antiviral activity against HCV genotype 1a infected in homozygous cDNA-uPA chimeric SCID mouse bearing humanized hepatocytes assessed as change in HCV RNA level in serum at 50 mg/kg, po bid administered through gavage for 7 days by RT-PCR method; format: functional, Hepacivirus hominis, subtype 1a, Hepatocyte
Method in brief: (§2)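 Male chimeric SCID cDNA-uPA+/+ mice with human hepatocyte liver (≥70% replacement by blood human albumin) and serum HCV RNA >1.0×10^6 copies/mL the week before dosing. Oral gavage for 7 days in 20% HP-β-CD, 50-200 mg/kg QD or BID. Serum sampled pre-dose on days 1, 2, 3, 5 and 7. Real-time PCR; mean change in log10 copies/mL, day 7 vs day 1 pre-dose.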

[6] = test system: Hepatitis C virus; assay: Antiviral activity against HCV genotype 3a infected in homozygous cDNA-uPA chimeric SCID mouse bearing humanized hepatocytes assessed as change in HCV RNA level in serum at 100 mg/kg, po bid administered through gavage for 7 days by RT-PCR method; format: functional, Hepacivirus hominis, Hepatocyte; method in brief: as §2
[7] = Prodrug conversion in dog cryopreserved hepatocytes assessed as 2'-deoxy-2'-spirooxetane uridine triphosphate level per million cells at 10 uM after 2 hrs by LC-MS/MS analysis; format: ADME, cell-based, Canis lupus familiaris, Hepatocyte
Method in brief: (§3)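 Plated cryopreserved hepatocytes (study B) incubated with 10 µM unlabeled prodrug for 2, 8 or 24 h. Triphosphate measured in cell lysates and expressed as pmol/million hepatocytes. Quantification limit 2 ng/10^6 cells.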

[8] = Prodrug conversion in dog cryopreserved hepatocytes assessed as 2'-deoxy-2'-spirooxetane uridine triphosphate level per million cells at 10 uM after 8 hrs by LC-MS/MS analysis; format: ADME, cell-based, Canis lupus familiaris, Hepatocyte; method in brief: as §3
[9] = test system: Hepatocyte; assay: Prodrug conversion in mouse primary hepatocytes assessed as 2'-deoxy-2'-spirooxetane uridine triphosphate formation measured at 8 hrs by LC-MS/MS analysis; format: ADME, cell-based
Method in brief: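 Hepatocyte primary cultures followed over time for triphosphate formation in cell lysates: rat and mouse up to 24 h, human up to 96 h.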

[10] = test system: Hepatocyte; assay: Prodrug conversion in human hepatocytes assessed as 2'-deoxy-2'-spirooxetane uridine triphosphate formation in presence of CYP3A4 inhibitor ritonavir by LC-MS/MS analysis; format: ADME, cell-based
[11] = test system: Hepatocyte; assay: Drug level in human hepatocytes in presence of CYP3A4 inhibitor ritonavir by LC-MS/MS analysis; format: ADME, cell-based
[12] = test system: Hepatocyte; assay: Drug level in human hepatocytes in presence of CYP3A4 inhibitor ketoconazole by LC-MS/MS analysis; format: ADME, cell-based
[13] = test system: Hepatocyte; assay: Drug level in human hepatocytes in presence of pan-CYP inhibitor 1-ABT by LC-MS/MS analysis; format: ADME, cell-based
[14] = test system: Hepatocyte; assay: Prodrug conversion in human hepatocytes assessed as 2'-deoxy-2'-spirooxetane uridine triphosphate formation in presence of pan-PDE inhibitor ibudilast by LC-MS/MS analysis; format: ADME, cell-based
[15] = test system: Hepatocyte; assay: Prodrug conversion in human hepatocytes assessed as 2'-deoxy-2'-spirooxetane uridine triphosphate formation in presence of PDE4 inhibitor rolipram by LC-MS/MS analysis; format: ADME, cell-based
[16] = test system: Hepatocyte; assay: Drug metabolism in human hepatocytes assessed as ((4R,5R,7R,8R)-5-(2,4-dioxo-3,4-dihydropyrimidin-1(2H)-yl)-8-hydroxy-1,6-dioxaspiro[3.4]octan-7-yl)methyl dihydrogen phosphate formation in presence of PDE4 inhibitor rolipram by LC-MS/MS analysis; format: ADME, cell-based
[17] = test system: Hepatocyte; assay: Prodrug conversion in human hepatocytes assessed as 2'-deoxy-2'-spirooxetane uridine triphosphate formation in presence of PDE5 inhibitor sildenafil by LC-MS/MS analysis; format: ADME, cell-based
[18] = test system: Hepatocyte; assay: Drug metabolism in human hepatocytes assessed as ((4R,5R,7R,8R)-5-(2,4-dioxo-3,4-dihydropyrimidin-1(2H)-yl)-8-hydroxy-1,6-dioxaspiro[3.4]octan-7-yl)methyl dihydrogen phosphate formation in presence of PDE5 inhibitor sildenafil by LC-MS/MS analysis; format: ADME, cell-based
[19] = Stability in human HuH7 cells assessed as parent compound level at 100 uM incubated for 96 hrs by LC-MS analysis; format: ADME, cell-based; details: huh-7, 96 h
Method in brief: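 Huh-7 replicon-containing cells incubated 96h with prodrug at 100µM; cell lysates analysed by LC-MS for triphosphate and remaining unmetabolised prodrug.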

[20] = test system: Hepatocyte; assay: Drug metabolism in human hepatocytes assessed as ((4R,5R,7R,8R)-5-(2,4-dioxo-3,4-dihydropyrimidin-1(2H)-yl)-8-hydroxy-1,6-dioxaspiro[3.4]octan-7-yl)methyl dihydrogen phosphate formation in presence of pan-PDE inhibitor ibudilast by LC-MS/MS analysis; format: ADME, cell-based
[21] = Tmax in mouse plasma at 50 mg/kg, po; format: ADME, organism-based
Method in brief: (§4)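 Single oral dose of 50 mg/kg formulated in 20% HP-β-cyclodextrin. Prodrug and its triphosphate were measured in plasma and liver (ng/mL or ng/g) over time, and Cmax, tmax, AUC, tlast and t1/2 were derived. For some analytes, data from two independent studies are reported.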

[22] = AUC (0 to last) in mouse plasma at 50 mg/kg, po; format: ADME, organism-based; parameters: dose 50 mg/kg, route oral, time 0 - last
Method in brief: (§5)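 Oral dose 50 mg/kg, formulated in 20% HP-β-cyclodextrin. Prodrug and triphosphate were measured in plasma and liver (ng/mL or ng/g). Parameters derived were Cmax, tmax, AUC0-last, AUC0-inf and t1/2. Some prodrug data come from two independent studies.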

[23] = AUC (0 to infinity) in mouse plasma at 50 mg/kg, po; format: ADME, organism-based; parameters: dose 50 mg/kg, route oral, time infinity; method in brief: as §5
[24] = Half life in mouse liver at 50 mg/kg, po; format: ADME, organism-based
Method in brief: (§6)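 Single oral dose of 50 mg/kg in 20% HP-β-cyclodextrin. Prodrug and triphosphate measured in plasma and liver over time (tlast 6–30 h). Half-life, Cmax, tmax and AUC0-last derived; liver/plasma ratio taken from AUC0-last. Prodrug data pooled from two independent studies.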

[25] = test system: Liver; assay: AUC (0 to last) in mouse liver assessed as 2'-deoxy-2'-spirooxetane uridine triphosphate at 50 mg/kg, po; format: ADME, organism-based; details: in vivo; method in brief: as §5
[26] = test system: Plasma; assay: Tlast in rat plasma at 50 mg/kg, po; format: ADME, organism-based; details: in vivo; method in brief: as §4
[27] = Half life in rat liver at 50 mg/kg, po; format: ADME, organism-based; method in brief: as §6
[28] = Half life in dog plasma at 50 mg/kg, po; format: ADME, organism-based, Canis lupus familiaris; method in brief: as §6
[29] = AUC (0 to infinity) in dog plasma at 50 mg/kg, po; format: ADME, organism-based, Canis lupus familiaris; parameters: dose 50 mg/kg, time infinity, route oral; method in brief: as §5
[30] = Cmax in dog liver at 50 mg/kg, po; format: ADME, organism-based, Canis lupus familiaris; parameters: dose 50 mg/kg, route oral
[31] = test system: Liver; assay: Cmax in dog liver assessed as 2'-deoxy-2'-spirooxetane uridine triphosphate at 50 mg/kg, po; format: ADME, organism-based, Canis lupus familiaris; parameters: dose 50 mg/kg, route oral; details: in vivo

## [3H]C1O[P@](=O)(OC(C)C)O[C@@H]2[C@@H]1O[C@@H](n1ccc(=O)[nH]c1=O)[C@@]21CCO1 (stereo partly specified)
[1]
  Drug metabolism: 0.085 pmol
[2]
  Drug metabolism: 0.027 pmol
[3]
  Drug metabolism: 0.39 pmol
[4]
  Drug metabolism: 0.007 pmol

## CC(C)O[P@@]1(=O)OC[C@H]2O[C@@H](n3ccc(=O)[nH]c3=O)[C@@]3(CCO3)[C@@H]2O1
[5]
  Activity: -0.45
[6]
  Activity: -1.08
[7]
  Drug metabolism: < 2 ng
[8]
  Drug metabolism: 0.004 pmol
[9]
  Drug metabolism: metabolite_detected
[10]
  Drug metabolism: metabolite_notdetected
[11]
  Drug uptake: Active
[12]
  Drug uptake: Active
[13]
  Drug uptake: Active
[14]
  Drug metabolism: metabolite_notdetected
[15]
  Drug metabolism: metabolite_notdetected
[16]
  Drug metabolism: metabolite_detected
[17]
  Drug metabolism: metabolite_notdetected
[18]
  Drug metabolism: metabolite_notdetected
[19]
  Stability: Stable
[20]
  Drug metabolism: metabolite_detected
[21]
  Tmax: 0.5 h
[22]
  AUC(0-t): 2560 ng·h/mL
[23]
  AUC(0-inf): 2620 ng·h/mL
[24]
  half-life: 2.1 h
[25]
  AUClast: 126982 ng·h/g
[26]
  Tlast: 30 h
[27]
  half-life: 5.3 h
[28]
  half-life: 7.3 h
[29]
  AUC(0-inf): 29100 ng·h/mL
[30]
  Cmax: 5030 ng/g
[31]
  Cmax: 46600 ng/g
